Source: ChEMBL document CHEMBL1126740, “(S)- and (R)-8-(di-n-propylamino)-6,7,8,9-tetrahydro-3H-benz[e]indole-1-carbaldehyde: a new class of orally active 5-HT1A-receptor agonists” (J Med Chem, 1993)
Activity calls are given as the source filed them. No cut-off for these calls is given here.

Assays:
[1] = biological target: T1, D(2) dopamine receptor (Rattus norvegicus, UniProt P61169); assay: In vitro binding affinity against dopamine receptor D2 using [3H]-Raclopride as radioligand in CHO cells (sc); format: cell-based
[2] = species on record: Rattus norvegicus; assay: Compound was tested for 5-HT behavioral response in reserpine pretreated rats; +5HT syndrome; format: functional, organism-based
Summary of the method: (§1)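 Male Sprague-Dawley rats (200–300 g) were given reserpine 5 mg/kg sc 18 h before testing, then the test drug sc in the neck (n = 4). Motor activity was recorded by photocells for 30 min, with gross behaviour observed throughout. 5-HT syndrome: flat body posture, extended limbs, reciprocal forepaw treading. DA response: locomotion and stereotypies.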

[3] = system: Rattus norvegicus; assay: In vivo evaluation for 5-HTP accumulation in the corpus striatum in male rats (sc); format: functional
Summary of the method: (§2)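 Male Sprague-Dawley rats were pretreated with reserpine 5 mg/kg sc 18 h before dosing. DOPA and 5-HTP in limbic system, striatum and hemispheres were measured by HPLC with electrochemical detection. Dose-response curves used 4–6 dose levels (n = 4) for each region; ED50 was estimated graphically. Partial responses are given as the maximal % reduction at the highest dose tested.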

[4] = system: Rattus norvegicus; assay: In vivo evaluation for 5-HTP accumulation in the hemispheres in male rats (sc); format: functional; summary of the method: as §2
[5] = system: Rattus norvegicus; assay: In vivo evaluation for 5-HTP accumulation in the limbic system in male rats (sc); format: functional; summary of the method: as §2
[6] = system: Rattus norvegicus; assay: In vivo evaluation for DOPA accumulation in the hemispheres in male rats at highest test dose of 12.5 uM/Kg (sc); inactive; format: functional, organism-based; summary of the method: as §2
[7] = system: Rattus norvegicus; assay: In vivo evaluation for DOPA accumulation in the limbic system in male rats (sc); format: functional; summary of the method: as §2
[8] = biological target: T1, D(2) dopamine receptor; assay: Displacement of [3H]spiperone from dopamine receptor D2
Summary of the method: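 Rat striatal membranes in 50 mM potassium phosphate buffer (3 mg original tissue) incubated with 0.5 nM [3H]spiperone for 10 min at 37 °C. Nonspecific binding was defined with 10 μM 6,7-ADTN. Ki was calculated by Cheng–Prusoff; triplicates, 3–7 experiments.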

[9] = system: Rattus norvegicus; assay: In vivo evaluation for DOPA accumulation in the corpus striatum in male rats (sc); format: functional; summary of the method: as §2
[10] = species on record: Rattus norvegicus; assay: Compound was tested for 5HT, Dopamine agonist mediated response in reserpine pretreated rats; mix DA, 5-HT syndrome; format: functional, organism-based; summary of the method: as §1
[11] = system: Rattus norvegicus; assay: In vivo evaluation for DOPA accumulation in the hemispheres in male rats at highest dose tested; inactive; format: functional, organism-based; summary of the method: as §2
[12] = system: Rattus norvegicus; assay: Maximal reduction in percent (Partial response) of DOPA accumulation rat limbic system at highest test dose of […] (sc); format: functional
[13] = system: Rattus norvegicus; assay: In vivo evaluation for DOPA accumulation in the corpus striatum in male rats at highest test dose of 50 uM/Kg (sc); inactive; format: functional, organism-based; summary of the method: as §2
[14] = system: Rattus norvegicus; assay: In vivo evaluation for DOPA accumulation in the hemispheres in male rats at highest test dose of 50 uM/Kg (sc); inactive; format: functional, organism-based; summary of the method: as §2
[15] = system: Rattus norvegicus; assay: In vivo evaluation for DOPA accumulation in the limbic system in male rats at highest test dose of 50 uM/Kg (sc); inactive; format: functional, organism-based; summary of the method: as §2
[16] = system: Rattus norvegicus; assay: Maximal reduction in percent (Partial response) of DOPA accumulation rat corpus striatum at highest test dose of 3.1 uM/Kg (sc); format: functional; summary of the method: as §2
[17] = system: Rattus norvegicus; assay: Maximal reduction in percent (Partial response) of DOPA accumulation rat limbic system at highest test dose of 3.1 uM/Kg (sc); format: functional
[18] = biological target: T2, 5-hydroxytryptamine receptor 1A (Rattus norvegicus, UniProt P19327); assay: In vitro binding affinity against 5-hydroxytryptamine 1A receptor using [3H]8-OH-DPAT
T2 sequence (P19327 whole entry): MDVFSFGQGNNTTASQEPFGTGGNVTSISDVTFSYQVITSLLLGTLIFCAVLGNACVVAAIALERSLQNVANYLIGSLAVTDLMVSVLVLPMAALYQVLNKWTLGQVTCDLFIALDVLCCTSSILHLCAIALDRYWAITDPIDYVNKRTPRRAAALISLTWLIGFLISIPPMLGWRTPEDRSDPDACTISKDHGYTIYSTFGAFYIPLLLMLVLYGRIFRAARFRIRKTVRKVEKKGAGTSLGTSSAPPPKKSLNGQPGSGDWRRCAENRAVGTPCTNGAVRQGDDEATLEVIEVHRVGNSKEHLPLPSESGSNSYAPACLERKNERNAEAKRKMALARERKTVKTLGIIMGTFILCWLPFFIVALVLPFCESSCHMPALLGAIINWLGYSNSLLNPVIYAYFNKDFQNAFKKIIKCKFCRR
Summary of the method: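 Rat whole-brain membranes (brainstem and cerebellum removed) in 50 mM Tris pH 8.0 containing NaCl, CaCl2, MgCl2 and 10 μM pargyline, 10 mg tissue per tube. Nonspecific binding was defined with 10 μM 5-HT. IC50 was taken by semi-log linear regression and Ki by Cheng–Prusoff; triplicates.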

[19] = system: Rattus norvegicus; assay: In vivo evaluation for DOPA accumulation in the hemispheres in male rats at highest dose tested at 50 uM/Kg; inactive; format: functional, organism-based; summary of the method: as §2
[20] = system: Rattus norvegicus; assay: Maximal reduction in percent (Partial response) of 5-HTP accumulation rat hemispheres at highest test dose of 50 uM/Kg (sc); format: functional; summary of the method: as §2
[21] = system: Rattus norvegicus; assay: Maximal reduction in percent (Partial response) of DOPA accumulation rat corpus striatum at highest test dose of 50 uM/Kg (sc); format: functional; summary of the method: as §2
[22] = system: Rattus norvegicus; assay: Maximal reduction in percent (Partial response) of DOPA accumulation rat limbic system at highest test dose of 50 uM/Kg (sc); format: functional

T1 sequence (P61169 whole entry): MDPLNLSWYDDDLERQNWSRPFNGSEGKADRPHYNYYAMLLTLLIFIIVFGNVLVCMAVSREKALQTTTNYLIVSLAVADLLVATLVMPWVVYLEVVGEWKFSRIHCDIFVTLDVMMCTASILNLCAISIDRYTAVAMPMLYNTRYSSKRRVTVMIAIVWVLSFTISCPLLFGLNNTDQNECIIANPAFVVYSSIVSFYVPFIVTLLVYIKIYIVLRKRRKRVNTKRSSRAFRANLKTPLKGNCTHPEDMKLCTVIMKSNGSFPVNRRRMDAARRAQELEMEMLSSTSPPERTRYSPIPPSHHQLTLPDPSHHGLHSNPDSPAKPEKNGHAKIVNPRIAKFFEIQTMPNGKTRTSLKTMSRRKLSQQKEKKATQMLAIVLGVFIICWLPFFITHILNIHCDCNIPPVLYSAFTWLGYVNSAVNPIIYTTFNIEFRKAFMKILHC

Compound | Behavioral response [2] | ED50 [3] | ED50 [4] | ED50 [5] | Ki [8] | ED50 [9] | Behavioral response [10] | ED50 [11] | ED50 [13] | ED50 [14] | ED50 [15] | other results
CCCN(CCC)C1CCc2ccc3[nH]cc(C=O)c3c2C1 (racemic) | Active | 0.054 µmol/kg | 0.067 µmol/kg | 0.06 µmol/kg | 0.12 µM | 1.8 µmol/kg |  |  |  |  |  | Ki [1]: 0.04 µM; ED50 [6]: inactive; ED50 [7]: 0.47 µmol/kg
CCCN(CCC)[C@@H]1CCc2ccc3[nH]ccc3c2C1 |  | 0.25 µmol/kg | 0.41 µmol/kg | 0.2 µmol/kg | 0.1 µM | 0.16 µmol/kg | Active | inactive |  |  |  | Reduction [12]: 37%
CCCN(CCC)[C@@H]1CCc2cccc(O)c2C1 | Active | 0.047 µmol/kg | 0.05 µmol/kg | 0.036 µmol/kg | 0.826 µM |  |  |  | inactive | inactive | inactive | 
CCCN(CCC)[C@H]1CCc2cccc(O)c2C1 | Active | 0.065 µmol/kg | 0.077 µmol/kg | 0.061 µmol/kg | 5.07 µM |  |  |  | inactive | inactive | inactive | 
CCCN(CCC)[C@H]1CCc2ccc3[nH]ccc3c2C1 |  | 0.3 µmol/kg | 0.2 µmol/kg | 0.16 µmol/kg | 0.146 µM |  | Active | inactive |  |  |  | Reduction [16]: 37%; Reduction [17]: 31%
CCCN(CCC)C1CCc2cc3cc[nH]c3cc2C1 (stereo not drawn) |  |  |  |  | 0.35 µM |  | Active |  |  |  |  | Ki [18]: 0.57 µM; ED50 [19]: inactive; Reduction [20]: 35%; Reduction [21]: 51%; Reduction [22]: 30%
